Test results published in ChEMBL document CHEMBL1155135, “Effect of Lamivudine on the plasma and intracellular pharmacokinetics of apricitabine, a novel nucleoside reverse transcriptase inhibitor, in healthy volunteers” (Antimicrob Agents Chemother, 2007).

Assays:
Homo sapiens [1] = assay: Cmax in healthy human PBMC assessed as intracellular apricitabine triphosphate level per 10^6 cells at 600 mg, po administered twice daily for 4 days; assay type: ADME, organism-based, Blood; design: dose 600 mg, route oral; conditions: in vivo, 96 h
Summary of the method: (§1)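 PBMC were isolated from triplicate day-4 blood samples taken 2, 4, 8, 12 and 24 h after the morning dose, then extracted in 70/30 methanol-Tris-HCl pH 7.4. Triphosphates were separated by anion-exchange SPE with KCl washes, eluted with 500 mM KCl, and dephosphorylated with alkaline phosphatase at 37°C. Quantitation used HPLC-MS/MS with a labelled triphosphate internal standard; LLOQ 0.0592 pmol/10^6 cells. Cmax/Tmax were read by inspection; t1/2 = ln2/λz.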

Homo sapiens [2] = assay: Volume of distribution at steady state in healthy human at 600 mg, po twice daily coadministered with 300 mg, po Lamivudine once daily for 4 days; assay type: ADME, organism-based; conditions: in vivo, 96 h
Summary of the method: (§2)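 Healthy volunteers took each regimen in random order for 4 days, with washouts of at least 7 days. The day-4 morning dose followed a fast of at least 10 h. Plasma was drawn predose and 0.5–36 h after dosing, and urine was collected to 36 h; both were assayed by validated HPLC. Cmax/Tmax were read from the curves. CLT/F = dose/AUC, CLR = 24-h urinary amount/AUC0-24, Vz/F = dose/(λz·AUC), t1/2 = ln2/λz.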

[3] = Cmax in healthy human at 600 mg, po administered twice daily for 4 days; assay type: ADME, organism-based; design: dose 600 mg, route oral; conditions: in vivo; summary of the method: as §2
Homo sapiens [4] = assay: Renal clearance in healthy human at 600 mg, po twice daily coadministered with 300 mg, po Lamivudine once daily for 4 days; assay type: ADME, organism-based, Kidney; conditions: in vivo, 96 h; summary of the method: as §2
[5] = Apparent terminal half life in healthy human at 600 mg, po twice daily coadministered with 300 mg, po Lamivudine once daily for 4 days; assay type: ADME, organism-based; conditions: in vivo; summary of the method: as §2
Homo sapiens [6] = assay: Cmax in healthy human PBMC assessed as intracellular apricitabine triphosphate level per 10^6 cells at 600 mg, po twice daily coadministered with 300 mg, po Lamivudine once daily for 4 days; assay type: ADME, organism-based, Blood; design: dose 600 mg, route oral; conditions: in vivo, 96 h; summary of the method: as §1
[7] = Tmax in healthy human at 600 mg, po twice daily coadministered with 300 mg, po Lamivudine once daily for 4 days; assay type: ADME, organism-based; conditions: in vivo; summary of the method: as §2
[8] = Apparent terminal half life in healthy human at 600 mg, po administered twice daily for 4 days; assay type: ADME, organism-based; conditions: in vivo; summary of the method: as §2
Homo sapiens [9] = assay: Half life in healthy human PBMC assessed as intracellular apricitabine triphosphate level per 10^6 cells at 600 mg, po twice daily coadministered with 300 mg, po Lamivudine once daily for 4 days; assay type: ADME, organism-based; conditions: in vivo, 96 h; summary of the method: as §1
[10] = AUC (0 to 24 hrs) in healthy human at 600 mg, po administered twice daily for 4 days; assay type: ADME, organism-based; design: dose 600 mg, time < 24 hr, route oral; conditions: plasma; summary of the method: as §2
[11] = Cmax in healthy human at 600 mg, po twice daily coadministered with 300 mg, po Lamivudine once daily for 4 days; assay type: ADME, organism-based; design: dose 600 mg, route oral; conditions: in vivo; summary of the method: as §2
[12] = Apparent total oral clearance in healthy human at 600 mg, po administered twice daily for 4 days; assay type: ADME, organism-based; conditions: in vivo; summary of the method: as §2
Homo sapiens [13] = assay: AUC (0 to 12 hrs) in healthy human PBMC assessed as intracellular apricitabine triphosphate level per 10^6 cells at 600 mg, po administered twice daily for 4 days; assay type: ADME, organism-based; design: dose 600 mg, time < 12 hr, route oral; conditions: in vivo; summary of the method: as §1
[14] = AUC (0 to 24 hrs) in healthy human at 600 mg, po twice daily coadministered with 300 mg, po Lamivudine once daily for 4 days; assay type: ADME, organism-based; design: dose 600 mg, time < 24 hr, route oral; conditions: plasma; summary of the method: as §2
Homo sapiens [15] = assay: Volume of distribution at steady state in healthy human at 600 mg, po administered twice daily for 4 days; assay type: ADME, organism-based; conditions: in vivo, 96 h; summary of the method: as §2
Homo sapiens [16] = assay: Cmin in healthy human PBMC assessed as intracellular apricitabine triphosphate level per 10^6 cells at 600 mg, po twice daily coadministered with 300 mg, po Lamivudine once daily for 4 days; assay type: ADME, organism-based; conditions: in vivo, 96 h
Homo sapiens [17] = assay: Tmax in healthy human PBMC assessed as intracellular apricitabine triphosphate level at 600 mg, po twice daily coadministered with 300 mg, po Lamivudine once daily for 4 days; assay type: ADME, organism-based; conditions: in vivo, 96 h; summary of the method: as §1
[18] = Tmax in healthy human at 600 mg, po administered twice daily for 4 days; assay type: ADME, organism-based; conditions: in vivo; summary of the method: as §2
Homo sapiens [19] = assay: Cmin in healthy human PBMC assessed as intracellular apricitabine triphosphate level per 10^6 cells at 600 mg, po administered twice daily for 4 days; assay type: ADME, organism-based; conditions: in vivo, 96 h
Homo sapiens [20] = assay: Ratio of Cmax to Cmin in healthy human PBMC assessed as intracellular apricitabine triphosphate level per 10^6 cells at 600 mg, po twice daily coadministered with 300 mg, po Lamivudine once daily for 4 days; assay type: ADME, organism-based; conditions: in vivo, 96 h
Homo sapiens [21] = assay: Tmax in healthy human PBMC assessed as intracellular apricitabine triphosphate level at 600 mg, po administered twice daily for 4 days; assay type: ADME, organism-based; conditions: in vivo, 96 h; summary of the method: as §1
Homo sapiens [22] = assay: AUC (0 to 12 hrs) in healthy human PBMC assessed as intracellular apricitabine triphosphate level per 10^6 cells at 600 mg, po twice daily coadministered with 300 mg, po Lamivudine once daily for 4 days; assay type: ADME, organism-based; design: time < 12 hr, dose 600 mg, route oral; conditions: in vivo; summary of the method: as §1
Homo sapiens [23] = assay: Apparent total oral clearance in healthy human at 600 mg, po twice daily coadministered with 300 mg, po Lamivudine once daily for 4 days; assay type: ADME, organism-based; conditions: in vivo, 96 h; summary of the method: as §2
[24] = Renal clearance in healthy human at 600 mg, po administered twice daily for 4 days; assay type: ADME, organism-based, Kidney; conditions: in vivo, read-out: CL_renal (converted); summary of the method: as §2
Homo sapiens [25] = assay: Half life in healthy human PBMC assessed as intracellular apricitabine triphosphate level per 10^6 cells at 600 mg, po administered twice daily for 4 days; assay type: ADME, organism-based; conditions: in vivo, 96 h; summary of the method: as §1
Homo sapiens [26] = assay: Ratio of Cmax to Cmin in healthy human PBMC assessed as intracellular apricitabine triphosphate level per 10^6 cells at 600 mg, po administered twice daily for 4 days; assay type: ADME, organism-based; conditions: in vivo, 96 h
Homo sapiens [27] = assay: Tmax in healthy human PBMC assessed as intracellular apricitabine triphosphate level at 300 mg, po administered once daily for 4 days; assay type: ADME, organism-based; conditions: in vivo, 96 h, in the assay text read “lamivudine” for “apricitabine”; summary of the method: as §1
[28] = Cmax in healthy human at 300 mg, po once daily coadministered with 600 mg, po apricitabine twice daily for 4 days; assay type: ADME, organism-based; design: dose 300 mg, route oral; conditions: in vivo; summary of the method: as §2
Homo sapiens [29] = assay: AUC (0 to 12 hrs) in healthy human PBMC assessed as intracellular lamivudine triphosphate level per 10^6 cells at 300 mg, po once daily coadministered with 600 mg, po apricitabine twice daily for 4 days; conditions: in vivo
[30] = AUC (0 to 24 hrs) in healthy human at 300 mg, po administered once daily for 4 days; assay type: ADME, organism-based; design: dose 300 mg, time < 24 hr, route oral; conditions: plasma; summary of the method: as §2
Homo sapiens [31] = assay: Cmin in healthy human PBMC assessed as intracellular lamivudine triphosphate level per 10^6 cells at 300 mg, po administered once daily for 4 days; conditions: in vivo, 96 h
Homo sapiens [32] = assay: Cmin in healthy human PBMC assessed as intracellular apricitabine triphosphate level per 10^6 cells at 300 mg, po once daily coadministered with 600 mg, po apricitabine twice daily for 4 days; assay type: ADME, organism-based; conditions: in vivo, 96 h
Homo sapiens [33] = assay: Cmax in healthy human PBMC assessed as intracellular apricitabine triphosphate level per 10^6 cells at 300 mg, po once daily coadministered with 600 mg, po apricitabine twice daily for 4 days; assay type: ADME, organism-based, Blood; design: dose 300 mg, route oral; conditions: in vivo, 96 h; summary of the method: as §1
Homo sapiens [34] = assay: Cmax in healthy human PBMC assessed as intracellular lamivudine triphosphate level per 10^6 cells at 300 mg, po administered once daily for 4 days; conditions: in vivo, 96 h
[35] = Tmax in healthy human at 300 mg, po administered once daily for 4 days; assay type: ADME, organism-based; conditions: in vivo; summary of the method: as §2
[36] = Tmax in healthy human at 300 mg, po once daily coadministered with 600 mg, po apricitabine twice daily for 4 days; assay type: ADME, organism-based; conditions: in vivo; summary of the method: as §2
Homo sapiens [37] = assay: Tmax in healthy human PBMC assessed as intracellular apricitabine triphosphate level at 300 mg, po once daily coadministered with 600 mg, po apricitabine twice daily for 4 days; assay type: ADME, organism-based; conditions: in vivo, 96 h; summary of the method: as §1
Homo sapiens [38] = assay: AUC (0 to 12 hrs) in healthy human PBMC assessed as intracellular lamivudine triphosphate level per 10^6 cells at 300 mg, po administered once daily for 4 days; conditions: in vivo
[39] = AUC (0 to 24 hrs) in healthy human at 300 mg, po once daily coadministered with 600 mg, po apricitabine twice daily for 4 days; assay type: ADME, organism-based; design: time < 24 hr, dose 300 mg, route oral; conditions: plasma; summary of the method: as §2
[40] = Cmax in healthy human at 300 mg, po administered once daily for 4 days; assay type: ADME, organism-based; design: dose 300 mg, route oral; conditions: in vivo; summary of the method: as §2

SMILES: Nc1ccn([C@H]2CO[C@@H](CO)S2)c(=O)n1 [APRICITABINE]
- Cmax (Homo sapiens [1]): 1.66 pmol/10^6cells
- Vdss (Homo sapiens [2]): 67.9 L
- Cmax [3]: 7430 ng/mL
- CL renal (Homo sapiens [4]): 12.2 L/h
- half-life [5]: 2.6 h
- Cmax (Homo sapiens [6]): 0.257 pmol/10^6cells
- Tmax [7]: 1.55 h
- half-life [8]: 2.72 h
- t1/2 (Homo sapiens [9]): 5.06 h
- AUC at 24 h [10]: 70900 ng·h/mL
- Cmax [11]: 7110 ng/mL
- CL/F [12]: 283 mL/min
- AUC (Homo sapiens [13]): 13.3 pmol·h/10^6 cells
- AUC at 24 h [14]: 65600 ng·h/mL
- Vdss (Homo sapiens [15]): 67.7 L
- Cmin_PBMC (Homo sapiens [16]): 0.078 pmol/10^6cells
- Tmax (Homo sapiens [17]): 3.14 h
- Tmax [18]: 1.76 h
- Cmin_PBMC (Homo sapiens [19]): 0.6 pmol/10^6cells
- Ratio (Homo sapiens [20]): 3.54
- Tmax (Homo sapiens [21]): 3.52 h
- AUC (Homo sapiens [22]): 1.98 pmol·h/10^6 cells
- CL/F (Homo sapiens [23]): 18.3 L/h
- CL renal at 96 h [24]: 192 mL/min
- t1/2 (Homo sapiens [25]): 6.22 h
- Ratio (Homo sapiens [26]): 3.28

SMILES: Nc1ccn([C@@H]2CS[C@H](CO)O2)c(=O)n1 [LAMIVUDINE]
- Tmax (Homo sapiens [27]): 4.76 h
- Cmax [28]: 3810 ng/mL
- AUC (Homo sapiens [29]): 161 pmol·h/10^6 cells
- AUC at 24 h [30]: 15700 ng·h/mL
- Cmin_PBMC (Homo sapiens [31]): 4.35 pmol/10^6cells
- Cmin_PBMC (Homo sapiens [32]): 4.52 pmol/10^6cells
- Cmax (Homo sapiens [33]): 9.91 pmol/10^6cells
- Cmax (Homo sapiens [34]): 9.83 pmol/10^6cells
- Tmax [35]: 1 h
- Tmax [36]: 1.02 h
- Tmax (Homo sapiens [37]): 3.9 h
- AUC (Homo sapiens [38]): 154 pmol·h/10^6 cells
- AUC at 24 h [39]: 15500 ng·h/mL
- Cmax [40]: 3980 ng/mL
